These results are taken from ChEMBL document CHEMBL2331384, “Synthesis, crystal structure and antibacterial activity of new highly functionalized ionic compounds based on the imidazole nucleus” (2013).

Assay [1] has as its system Staphylococcus aureus. Kind of assay: Antimicrobial activity against Staphylococcus aureus ATTC-25923 at 200 ug after overnight incubation by disk-diffusion method. The class given is functional. To be noted: for zone of inhibition at 200 µg/disc: read-out: DIZ. The essentials: (§1)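 Bacterial suspension spread over a Mueller–Hinton agar surface. 6 mm paper disks each loaded with 200 µg of compound dissolved in DMSO were placed on the agar. Plates were incubated overnight at 37 °C, and inhibition zone diameters were measured with a ruler in mm.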
For orientation: A growth-free zone around the sample is the usual read-out of agar diffusion tests.

The test system of assay [2] is Pseudomonas aeruginosa. Kind of assay: Antimicrobial activity against Pseudomonas aeruginosa ATCC 27853 at 200 ug after overnight incubation by disk-diffusion method. It is filed as functional. Particulars: for zone of inhibition at 200 µg/disc: read-out: DIZ. The essentials:
as §1

Assay [3] relates to Salmonella typhimurium. Kind of assay: Antimicrobial activity against Salmonella typhimurium ATCC 07095 after 1 day by agar dilution method. The class given is functional, Salmonella enterica subsp. enterica serovar Typhimurium. To be noted: Salmonella enterica, ATCC 07095, 24 h. An outline of the steps: (§2)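 Inoculum was an overnight broth culture diluted to about 10^6 cell/mL. MIC (µg/mL) was determined by a standardized agar dilution technique after 1 day of exposure.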
(Agar dilution tests growth on a series of plates holding different concentrations.)

In assay [4] the test system is Salmonella typhimurium. Kind of assay: Antimicrobial activity against Salmonella typhimurium ATCC 07095 at 200 ug after overnight incubation by disk-diffusion method. The class given is functional. To be noted: for diameter of the inhibition zone (DIZ): Salmonella enterica subsp. enterica serovar Typhimurium; for zone of inhibition at 200 µg/disc: Salmonella enterica, read-out: DIZ. An outline of the steps:
as §1

Assay [5] relates to Pseudomonas aeruginosa. Kind of assay: Antimicrobial activity against Pseudomonas aeruginosa ATCC 27853 after 1 day by agar dilution method. It is filed as functional. To be noted: ATCC 27853, 24 h. The essentials:
as §2

Assay [6] deals with Escherichia coli. Kind of assay: Antimicrobial activity against Escherichia coli ATTC-25922 after 1 day by agar dilution method. It is filed as functional. To be noted: ATTC-25922, 24 h. The essentials:
as §2

The subject of assay [7] is Escherichia coli. In words: Antimicrobial activity against Escherichia coli ATTC-25922 at 200 ug after overnight incubation by disk-diffusion method. The class given is functional. Particulars: for zone of inhibition at 200 µg/disc: read-out: DIZ. An outline of the steps:
as §1

Assay [8] relates to Staphylococcus aureus. In words: Antimicrobial activity against Staphylococcus aureus ATTC-25923 after 1 day by agar dilution method. The class given is functional. Particulars: ATTC-25923, 24 h. The essentials:
as §2

The test system of assay [9] is Escherichia coli. Kind of assay: Antimicrobial activity against Escherichia coli ATTC-25922 at 100 ug after overnight incubation by disk-diffusion method. It is filed as functional, organism-based.
Assay [10] has as its system Salmonella typhimurium. In words: Antimicrobial activity against Salmonella typhimurium ATCC 07095 at 100 ug after overnight incubation by disk-diffusion method. It is filed as functional, organism-based. To be noted: Salmonella enterica subsp. enterica serovar Typhimurium.
Assay [11] relates to Staphylococcus aureus. In words: Antimicrobial activity against Staphylococcus aureus ATTC-25923 at 100 ug after overnight incubation by disk-diffusion method. The class given is functional, organism-based.

Active and inactive are the calls of the source. No cut-off for these calls is given here. A value given as a limit tells only on which side of the number the result lay.

For orientation: MIC means the lowest concentration found to suppress growth. For the molecule `CCOC(=O)C[n+]1c(Br)c(Br)n(C)c1CO.[Br-]`, the “diameter of the inhibition zone (DIZ)” value in [1] and in assay [4] was “inactive” in each case. Besides, the zone of inhibition at 200 µg/disc in [2] and in assay [7] was 7 mm each time. For the same molecule, the MIC in [3] was > 250 µg/mL; in assay [5], 25 µg/mL; in assay [6], 150 µg/mL; in [8] it was > 250 µg/mL.
As for SPIRAMYCIN, the zone of inhibition in assay [9] stood at 9 mm; in [10], 9 mm; in [11], 22 mm.
Consider `Cn1c(Br)c(Br)[n+](CC(=O)c2ccccc2)c1CO.[Br-]`, for which the zone of inhibition at 200 µg/disc in assay [1] came out at 7 mm; in assay [2], 9 mm; in assay [7], 7 mm. In addition, the minimum inhibitory concentration (MIC) in assay [3] was > 250 µg/mL; in assay [5] it was 50 µg/mL; in assay [6] it was 25 µg/mL; in [8], > 250 µg/mL. Besides, the “diameter of the inhibition zone (DIZ)” value in assay [4] is “inactive”.
With `Cc1n(C)c([N+](=O)[O-])c[n+]1CC(=O)c1ccccc1.[Br-]`, the zone of inhibition at 200 µg/disc was 9 mm in assay [1], 10 mm in assay [2], 7 mm in assay [4] and 9 mm in assay [7]. The MIC was 50 µg/mL in assay [3], > 250 µg/mL in [5], 50 µg/mL in assay [6] and > 250 µg/mL in [8].
For `CCOC(=O)C[n+]1cn(C)c(I)c1I.[Br-]`, the “diameter of the inhibition zone (DIZ)” value in assay [1], in [4] and in assay [7] was “inactive” in each case. Also, in assay [2], the zone of inhibition at 200 µg/disc was 9 mm. For the same molecule, the minimum inhibitory concentration (MIC) was found to be 50 µg/mL in assay [3], 6.2 µg/mL in assay [5], 6.2 µg/mL in assay [6] and 250 µg/mL in [8].
As for `CCOC(=O)C[n+]1c(Br)c(Br)n(C)c1-c1ccccc1.[Br-]`, the zone of inhibition at 200 µg/disc in assay [1] is 9 mm; in [2], 7 mm; in assay [4], 7 mm. Moreover, the minimal inhibitory concentration (MIC) in assay [3] was 25 µg/mL; in assay [5], 25 µg/mL; in assay [6], 50 µg/mL; in assay [8], > 250 µg/mL. The “diameter of the inhibition zone (DIZ)” value in [7] is “inactive”.
For `CCOC(=O)C[n+]1c(Br)c(Br)n(C)c1C.[Br-]`, the zone of inhibition at 200 µg/disc in [1] was 10 mm. Moreover, the “diameter of the inhibition zone (DIZ)” value in assay [2], in assay [4] and in assay [7] was “inactive” throughout. In addition, the MIC is > 250 µg/mL in assay [3], 250 µg/mL in assay [5], 25 µg/mL in assay [6] and > 250 µg/mL in [8].
Take `Cc1n(C)c(I)c(I)[n+]1CC(=O)c1ccccc1.[Br-]`: the zone of inhibition at 200 µg/disc is 15 mm in assay [1], 9 mm in assay [2], 8 mm in assay [4] and 9 mm in assay [7]. Also, the MIC in assay [3] is 25 µg/mL; in assay [5], 12.5 µg/mL; in assay [6] it was 12.5 µg/mL; in [8], > 250 µg/mL.
Consider `Cn1c[n+](CC(=O)c2ccccc2)cc1[N+](=O)[O-].[Br-]`, for which the “diameter of the inhibition zone (DIZ)” value in assay [1], in assay [4] and in [7] was “inactive” throughout. In addition, the zone of inhibition at 200 µg/disc in assay [2] is 9 mm. Besides, the minimal inhibitory concentration (MIC) in assay [3] was 12.5 µg/mL; in assay [5], 12.5 µg/mL; in [6] it was 12.5 µg/mL; in [8], > 250 µg/mL.
For `Cc1n(C)c(Br)c(Br)[n+]1CC(=O)c1ccccc1.[Br-]`, the zone of inhibition at 200 µg/disc amounted to 7 mm in assay [1], 9 mm in assay [2], 7 mm in [4] and 9 mm in assay [7]. Moreover, the MIC was > 250 µg/mL in [3], 150 µg/mL in [5], 12.5 µg/mL in assay [6] and > 250 µg/mL in assay [8].
On to `Cn1c[n+](CC(=O)c2ccccc2)c(I)c1I.[Br-]`, for which the zone of inhibition at 200 µg/disc in [1] is 15 mm; in assay [2], 8 mm; in assay [4] it was 9 mm; in assay [7], 12 mm. Moreover, the MIC in [3] worked out at 12.5 µg/mL; in assay [5] it was 25 µg/mL; in [6], 25 µg/mL; in [8], 250 µg/mL.
Regarding `Cn1c(Br)c(Br)[n+](CC(=O)c2ccccc2)c1-c1ccccc1.[Br-]`, the zone of inhibition at 200 µg/disc in [1] came to 12 mm; in assay [2] it was 8 mm; in [4], 7 mm; in assay [7], 9 mm. Moreover, the MIC in assay [3] amounted to 150 µg/mL; in assay [5], 50 µg/mL; in [6], 50 µg/mL; in [8] it was 250 µg/mL.
In the case of `CCOC(=O)C[n+]1c(I)c(I)n(C)c1C.[Br-]`, the “diameter of the inhibition zone (DIZ)” value in assay [1], in [4] and in assay [7] was “inactive” throughout. Moreover, the zone of inhibition at 200 µg/disc in assay [2] was 9 mm. The MIC was > 250 µg/mL in [3], 25 µg/mL in assay [5], 25 µg/mL in [6] and > 250 µg/mL in [8].
